According to article PMC11350716 (JACS Au, 2024):

Experiments:
[1] = assay type: in vivo; conditions: mice, intravenous, 0.02 mg/mouse as ICG, brains harvested after 48 h
How it was run: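 Mice received the test compound or free ICG alone by intravenous injection. Brains were harvested 48 h later and imaged for near-infrared ICG fluorescence, with instrument sensitivity set to 1,600–3,000 (fluorescence intensity a.u.).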

[2] = system: VIPR2; conditions: read-out: antagonist activity IC50; cited from earlier work

Row | Molecule | ICG fluorescence in the brain [1] | IC50 [2]
1 | CCCC[C@@H]1NC(=O)[C@H](CCC(=O)O)NC(=O)[C@H](C)NC(=O)[C@H](CC(C)C)NC(=O)[C@H](CCCC)NC(=O)[C@H](Cc2ccc(O)cc2)NC(=O)[C@H](CCCCN)NC(=O)[C@H](Cc2ccc(O)cc2)NC(=O)[C@H]([C@@H](C)O)NC(=O)[C@@H](NC(=O)[C@@H]2CCCN2C(=O)[C@@H](NC(=O)CNC(=O)CCOCCOCCOCCOCCn2nnc3c2-c2ccccc2CN(C(=O)CCNC(=O)CCOCCOCCOCCOCCOCCC(=O)NCCC(=O)N2Cc4ccccc4-c4c(nnn4CCNC(=O)CCCCCN4C(=CC=CC=CC=CC5=[N+](CCCCS(=O)(=O)[O-])c6ccc7ccccc7c6C5(C)C)C(C)(C)c5c4ccc4ccccc54)-c4ccccc42)c2ccccc2-3)[C@@H](C)O)CSSC[C@@H](C(=O)O)NC1=O [ICG-KS-487] | Fluorescence was clearly observed | 
2 | Ac-(CPPYLP[KYLC)D]LI-NH2 (bicyclic or more) [KS-133] |  | 25 nM
3 | CC1(C)C(/C=C/C=C/C=C/C=C2\N(CCCCS(=O)(=O)O)c3ccc4ccccc4c3C2(C)C)=[N+](CCCCS(=O)(=O)[O-])c2ccc3ccccc3c21 [ICG, indocyanine green, reference compound] | but not in the brains | 
